Experimental data as given in ChEMBL document CHEMBL1131136, “4-(beta-Arylvinyl)-3-(beta-arylvinylketo)-1-ethyl-4-piperidinols and related compounds: a novel class of cytotoxic and anticancer agents” (J Med Chem, 1998).

Tests used:
Homo sapiens [1] = organism: Homo sapiens; assay: Cytotoxicity evaluated against human tumor.; assay type: functional
Outline: (§1)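 NCI panel of about 55 human tumor cell lines covering leukemia, melanoma, non-small-cell lung, colon, CNS, ovarian, renal, prostate and breast cancers, with some compounds tested on small-cell lung instead of prostate and breast.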

P388 = assay: Cytotoxicity evaluated against P388 cells.; assay type: functional, cell-based; conditions: Mus musculus
L1210 = assay: Cytotoxicity evaluated against L1210 cells.; assay type: functional, cell-based; conditions: Mus musculus
Mus musculus [2] = assay: Percentage increase in the median time in days for the CAKI-1 treated tumor to reach a certain size compared to controls at the dose of 16.8 mg/kg; assay type: functional
Outline: (§2)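 Human tumor xenografts passaged in athymic mice, tested by the NCI Developmental Therapeutics Program. %ILS is the percentage increase in median days for treated tumors to reach a set size versus untreated controls.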

Mus musculus [3] = assay: Percentage increase in the median time in days for the COLO 205 treated tumor to reach a certain size compared to controls at the dose of 16.8 mg/kg; assay type: functional; outline: as §2
Mus musculus [4] = assay: Percentage increase in the median time in days for the KM12 treated tumor to reach a certain size compared to controls at the dose of 25 mg/kg; assay type: functional; outline: as §2
Mus musculus [5] = assay: Optimal value of the percentage reduction of the median treated CAKI-1 tumor weight compared to the median control tumor weight at the dose of 16.8 mg/kg; assay type: functional
Outline: (§3)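 The NCI Developmental Therapeutics Program passaged human tumor xenografts in athymic mice. % T/C is the optimal ratio of median treated to median control tumor weight. Tumor-growth delay (% ILS) was the increase in median days for treated tumors to reach a set size compared with controls.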

Mus musculus [6] = assay: Optimal value of the percentage reduction of the median treated COLO 205 tumor weight compared to the median control tumor weight at the dose of 16.8 mg/kg; assay type: functional; outline: as §3
Mus musculus [7] = assay: Optimal value of the percentage reduction of the median treated KM12 tumor weight compared to the median control tumor weight at the dose of 16.8 mg/kg; assay type: functional; outline: as §3
Homo sapiens [8] = organism: Homo sapiens; assay: Cytotoxicity evaluated against human tumor; assay type: functional; outline: as §1
Mus musculus [9] = assay: Percentage increase in the median time in days for the COLO 205 treated tumor to reach a certain size compared to controls at the dose of 200 mg/kg; assay type: functional; outline: as §2
Mus musculus [10] = assay: Percentage increase in the median time in days for the NCI-H522 treated tumor to reach a certain size compared to controls at the dose of 80 mg/kg; assay type: functional; outline: as §2
Mus musculus [11] = assay: Percentage increase in the median time in days for the SW-620 treated tumor to reach a certain size compared to controls at the dose of 80 mg/kg; assay type: functional; outline: as §2
Mus musculus [12] = assay: Optimal value of the percentage reduction of the median treated COLO 205 tumor weight compared to the median control tumor weight at the dose of 200 mg/kg; assay type: functional; outline: as §3
Mus musculus [13] = assay: Optimal value of the percentage reduction of the median treated NCI-H522 tumor weight compared to the median control tumor weight at the dose of 80 mg/kg; assay type: functional; outline: as §3
Mus musculus [14] = assay: Optimal value of the percentage reduction of the median treated SW-620 tumor weight compared to the median control tumor weight at the dose of 80 mg/kg; assay type: functional; outline: as §3

SMILES | IC50 (Homo sapiens [1]) [µM] | IC50 (P388) [µM] | IC50 (L1210) [µM] | further results
CC[N+]1(C)CC[C@@](O)(c2ccc(OC)cc2)[C@H](C(=O)c2ccc(OC)cc2)C1 (stereo partly drawn) | 10.2 | 0.98 |  | 
CC[N+]1(C)CC[C@@](O)(/C=C/c2ccc(C)cc2)[C@H](C(=O)/C=C/c2ccc(C)cc2)C1 (stereo partly drawn) |  | 0.62 | 13.8 | 
CC[N+]1(C)CC[C@@](O)(c2ccc(C)cc2)[C@H](C(=O)c2ccc(C)cc2)C1 (stereo partly drawn) | 50.1 | 2.1 |  | 
CC[N+]1(C)CC[C@@](O)(c2ccc(Cl)c(Cl)c2)[C@H](C(=O)c2ccc(Cl)c(Cl)c2)C1 (stereo partly drawn) | 9.54 | 2.3 | 33.6 | 
CC[N+]1(C)CC[C@@](O)(c2ccc(Cl)cc2)[C@H](C(=O)c2ccc(Cl)cc2)C1 (stereo partly drawn) | 12.9 | 1.5 |  | 
CC[N+]1(C)CC[C@@](O)(c2ccccc2)[C@H](C(=O)c2ccccc2)C1 (stereo partly drawn) |  | 1.3 |  | 
CC[N+]1(C)CC[C@@](O)(/C=C/c2ccccc2)[C@H](C(=O)/C=C/c2ccccc2)C1.[Br-] (stereo partly drawn) | 8.31 | 2.27 |  | ILS at 16.8 mg/kg (Mus musculus [2]): 6%; ILS at 16.8 mg/kg (Mus musculus [3]): 14%; ILS at 25 mg/kg (Mus musculus [4]): 5%; T/C (Mus musculus [5]): 43%; T/C (Mus musculus [6]): 20%; T/C (Mus musculus [7]): 45%
CC[N+]1(C)CC[C@@](O)(/C=C/c2ccc(Cl)c(Cl)c2)[C@H](C(=O)/C=C/c2ccc(Cl)c(Cl)c2)C1 (stereo partly drawn) | 2.19 | 0.64 | 21.4 | 
CCN1CC[C@@](O)(/C=C/c2ccc(Cl)c(Cl)c2)[C@H](C(=O)/C=C/c2ccc(Cl)c(Cl)c2)C1 | 0.38 | 0.4 |  | 
CCN(CC)CC(C)(C)C(=O)/C=C/c1ccc(Cl)cc1 |  | 2.2 | 6.39 | 
O=C(CCN1CCN(CCC(=O)c2ccccc2)CC1)c1ccccc1 |  | 2.84 | 9.71 | 
CCN1CC[C@@](O)(/C=C/c2ccccc2)[C@H](C(=O)/C=C/c2ccccc2)C1 | 2.75 | 1.4 | 5.3 | 
CCN1CC[C@@](O)(/C=C/c2ccccc2C)[C@H](C(=O)/C=C/c2ccccc2C)C1 | 2.46 | 1.89 | 12.6 | 
CCN(CC)CCC(=O)c1ccc(C)cc1 | 26.3 | 2.2 | 21.5 | 
CCN1CC[C@@](O)(c2ccc(Cl)c(Cl)c2)[C@H](C(=O)c2ccc(Cl)c(Cl)c2)C1 | 16.6 | 3.11 |  | 
CCN(CC)CCC(=O)/C=C/c1ccc(C)cc1 |  | 1.1 | 52.9 | 
CCN1CC[C@@](O)(c2ccc(Cl)cc2)[C@H](C(=O)c2ccc(Cl)cc2)C1 | 83.2 | 5.14 | 15.7 | 
CCN(CC)CCC(=O)/C=C/c1ccc(Cl)c(Cl)c1 | 3.8 | 0.39 | 61.2 | 

SMILES | IC50 (Homo sapiens [1]) [µM] | IC50 (P388) [µM] | IC50 (L1210) [µM] | further results
CCN1CC[C@@](O)(/C=C/c2ccc(OC)cc2)[C@H](C(=O)/C=C/c2ccc(OC)cc2)C1 |  | 5 | 25.6 | IC50 (Homo sapiens [8]): 8.31 µM
CCN1CC[C@@](O)(/C=C/c2ccc(C)cc2)[C@H](C(=O)/C=C/c2ccc(C)cc2)C1.Cl | 5.01 | 2.1 | 6.08 | ILS at 200 mg/kg (Mus musculus [9]): 28%; ILS at 80 mg/kg (Mus musculus [10]): -2%; ILS at 80 mg/kg (Mus musculus [11]): 9%; T/C (Mus musculus [12]): 57%; T/C (Mus musculus [13]): 23%; T/C (Mus musculus [14]): 32%
CCN(CC)CCC(=O)c1ccc(Cl)cc1 |  | 3.2 | 36.9 | 
CCN(CC)CCC(=O)/C=C/c1ccccc1 | 9.77 | 1.7 | 25.7 | 
CCN(CC)CCC(=O)c1ccc(Cl)c(Cl)c1 | 32.4 | 0.31 | 36.4 | 
CCN(CC)CCC(=O)/C=C/c1ccc(Cl)cc1 |  | 0.3 | 41 | 
CCN1CC[C@@](O)(c2ccc(OC)cc2)[C@H](C(=O)c2ccc(OC)cc2)C1 | 19.5 | 4.17 | 13.5 | 
CCN1CC[C@@](O)(c2ccc(C)cc2)[C@H](C(=O)c2ccc(C)cc2)C1 | 25.1 | 8.6 | 38.2 | 
CCN(CC)CCC(=O)c1ccccc1 | 25.1 | 2.6 | 20.3 | 
CCN1CC[C@@](O)(c2ccc(O)cc2)[C@H](C(=O)c2ccc(O)cc2)C1 | 20.9 | 1.4 | 9.75 | 
CCN(CC)CCC(=O)c1ccc(OC)cc1 |  | 1.6 | 43.8 | 
CCN1CC[C@@](O)(/C=C/c2ccc(C)cc2C)[C@H](C(=O)/C=C/c2ccc(C)cc2C)C1 |  | 2.59 | 20.9 | 
CCN(CC)CCC(=O)/C=C/c1ccc(OC)cc1 |  | 0.67 | 44.3 | 
O=C(/C=C/c1ccccc1)CCN1CCN(CCC(=O)/C=C/c2ccccc2)CC1 | 12 | 0.62 | 5.78 | 
CCN1CC[C@@](O)(c2ccccc2)[C@H](C(=O)c2ccccc2)C1 | 30.2 | 1.07 | 20.1 | 
CCN1CC[C@@](O)(/C=C/c2ccc(Cl)cc2)[C@H](C(=O)/C=C/c2ccc(Cl)cc2)C1 | 25.7 | 1.1 | 6.96 | 
N[C@@H](Cc1ccc(N(CCCl)CCCl)cc1)C(=O)O | 26.3 |  |  | 
